The subject of data set [1] is Plasmodium falciparum. Kind of data set: Antimalarial activity against chloroquine-sensitive Plasmodium falciparum 3D7A infected in type A rhesus-positive human erythrocytes assessed as [3H]hypoxanthine incorporation after 48 hrs by scintillation counting. It counts as functional, organism-based. The gist of the method: (§1)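 Modified semiautomated microdilution: compounds dissolved in DMSO, diluted in RPMI 1640 with 10% v/v human plasma, serial 1:2 dilutions in triplicate. Infected erythrocytes at 3% hematocrit, 0.25−0.55% parasitemia. [3H]hypoxanthine at 12.5−16 μCi/mL final. Incubated 48 h, 37 °C, in 5% O2/3% CO2/92% N2. Harvested on fiberglass strips, scintillation counted. IC50 by nonlinear regression of concentration−response curves.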

Data set [2] deals with Streptococcus pyogenes. The data set is described as follows: Antibacterial activity against Streptococcus pyogenes isolate 3565 by broth microdilution method. It counts as functional. In outline:
(§2)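 Standard broth microdilution MIC against macrolide-sensitive strains. For streptococci, 5% horse serum replaced lysed horse blood in the broth, and inocula were grown on Columbia agar with 5% sheep blood. S. aureus was grown on Mueller–Hinton agar.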
(Dilution methods test growth across graded concentrations, often in twofold steps.)

Data set [3] has as its system Staphylococcus aureus. Kind of data set: Antibacterial activity against Staphylococcus aureus ATCC 13709 by broth microdilution method. It counts as functional. In outline: as §2
In data set [4] the test system is Plasmodium falciparum. Kind of data set: Antimalarial activity against chloroquine-resistant Plasmodium falciparum W2 infected in type A rhesus-positive human erythrocytes assessed as [3H]hypoxanthine incorporation after 48 hrs by scintillation counting. It counts as functional, organism-based. In outline: as §1
The nature of data set [5]: Selectivity ratio of IC50 for human HepG2 cells to IC50 for chloroquine-sensitive Plasmodium falciparum 3D7A. It counts as ADME, cell-based. The conditions noted are these: HepG2 cells versus Plasmodium falciparum 3D7A, read-out: Ratio IC50. In outline: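 Selectivity is the HepG2 IC50 divided by the P. falciparum IC50. For HepG2, 50000 cells per well in RPMI 1640 with 10% FBS were exposed to 1:2 serial dilutions for 24 h at 37 °C, 5% CO2. MTS was added for 2 h and absorbance read at 490 nm. Parasite IC50 came from the 48 h [3H]hypoxanthine assay.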

Data set [6] has as its system Streptococcus pneumoniae. Kind of data set: Antibacterial activity against Streptococcus pneumoniae isolate SP030 by broth microdilution method. It counts as functional. In outline:
as §2

For data set [7], the system named is HepG2. The data set is described as follows: Cytotoxicity against human HepG2 cells after 24 hrs by MTS assay. It counts as cell-based. The conditions noted are these: HepG2, 24 h. The gist of the method: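 Hep G2 cells were kept in RPMI 1640 with 10% FBS at 37 °C and 5% CO2. Wells held 50000 cells and received 1:2 serial dilutions of compound (DMSO stock diluted in medium) for 24 h. MTS reagent was then added for 2 h, absorbance was read at 490 nm, and IC50 was taken from response curves.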

Data set [8] is described as follows: Aqueous solubility of the compound at pH 4. It counts as physicochemical.
For data set [9], the system named is Plasmodium falciparum. Kind of data set: Ratio of IC50 for azithromycin to compound IC50 for chloroquine-resistant Plasmodium falciparum W2 infected in type A rhesus-positive human erythrocytes assessed as [3H]hypoxanthine incorporation after 48 hrs by scintillation counting. It counts as functional.
The test system of data set [10] is Plasmodium falciparum. The data set is described as follows: Ratio of IC50 for azithromycin to compound IC50 for chloroquine-sensitive Plasmodium falciparum 3D7A infected in type A rhesus-positive human erythrocytes assessed as [3H]hypoxanthine incorporation after 48 hrs by scintillation counting. It counts as functional.
The nature of data set [11]: Selectivity ratio of IC50 for human HepG2 cells to IC50 for chloroquine-sensitive Plasmodium falciparum 3D7A. The conditions noted are these: HepG2 cells versus Plasmodium falciparum 3D7A.

Seven compounds from ChEMBL document CHEMBL2040808, “Design, synthesis, and in vitro activity of novel 2'-O-substituted 15-membered azalides” (J Med Chem, 2012) can be followed below.

Molecules are shown by their SMILES. In brackets after ≈: the same amount, converted by molar mass. Bounds are passed on as bounds.

As to `CC[C@H]1OC(=O)[C@H](C)[C@@H](O[C@H]2C[C@@](C)(OC)[C@@H](O)[C@H](C)O2)[C@H](C)[C@@H](O[C@@H]2O[C@H](C)C[C@H](N(C)C)[C@H]2OCCCNC(=O)CNc2ccnc3cc(Cl)ccc23)[C@](C)(O)C[C@@H](C)CN(C)[C@H](C)[C@@H](O)[C@]1(C)O`, the IC50 amounted to 14 nM in data set [1], 9 nM in [4] and 28000 nM in data set [7]. The MIC in data set [2], in [3] and in [6] was over 64 µg/mL each time. In addition, the selectivity ratio in [5] and in data set [11] was 132 each time. In data set [8], this compound came in with a solubility of over 10000 µg/mL. Further, the “Ratio IC50” value in data set [9] and in data set [10] was 3 throughout.
Regarding `CC[C@H]1OC(=O)[C@H](C)[C@@H](O[C@H]2C[C@@](C)(OC)[C@@H](O)[C@H](C)O2)[C@H](C)[C@@H](O[C@@H]2O[C@H](C)C[C@H](N(C)C)[C@H]2OCCCNC(=O)CNc2ccnc3ccccc23)[C@](C)(O)C[C@@H](C)CN(C)[C@H](C)[C@@H](O)[C@]1(C)O`, the IC50 in [1] was 119 nM; in [4], 68 nM; in data set [7], over 100000 nM. Further, the MIC in data set [2], in data set [3] and in data set [6] was over 64 µg/mL throughout. Moreover, the selectivity ratio in [5] and in [11] was 132 each time. In data set [8], this compound had a solubility of over 10000 µg/mL. Besides, the “Ratio IC50” value in [9] and in data set [10] was 3 throughout.
Take `CC[C@H]1OC(=O)[C@H](C)[C@@H](O)[C@H](C)[C@@H](O[C@@H]2O[C@H](C)C[C@H](N(C)C)[C@H]2OCCCNC(=O)CNc2ccnc3ccccc23)[C@](C)(O)C[C@@H](C)CN(C)[C@H](C)[C@@H](O)[C@]1(C)O`: the IC50 was 1660 nM in data set [1] and 815 nM in data set [4]. Also, the selectivity ratio in [5] and in data set [11] was 132 in each case. In addition, in [8], the solubility is over 10000 µg/mL. The “Ratio IC50” value in data set [9] and in [10] was 3 in each case.
As to `CC[C@H]1OC(=O)[C@H](C)[C@@H](O)[C@H](C)[C@@H](O[C@@H]2O[C@H](C)C[C@H](N(C)C)[C@H]2OCCCN(C)Cc2cnc3ccccc3c2)[C@](C)(O)C[C@@H](C)CN(C)[C@H](C)[C@@H](O)[C@]1(C)O`, the IC50 was 1290 nM in data set [1], 311 nM in data set [4] and over 100000 nM in [7]. Also, the MIC in data set [2], in data set [3] and in data set [6] was over 64 µg/mL throughout. In [8], this compound yielded a solubility of over 10000 µg/mL. Also, the “Ratio IC50” value in data set [9] and in [10] was 3 in each case.
As to `CC[C@H]1OC(=O)[C@H](C)[C@@H](O)[C@H](C)[C@@H](O[C@@H]2O[C@H](C)C[C@H](N(C)C)[C@H]2OCCCNCc2cnc3ccccc3c2)[C@](C)(O)C[C@@H](C)CN(C)[C@H](C)[C@@H](O)[C@]1(C)O`, the IC50 was 1370 nM in [1], 286 nM in data set [4] and over 100000 nM in data set [7]. Also, the MIC in [2], in data set [3] and in [6] was over 64 µg/mL each time. This compound also gave a solubility in data set [8] of over 10000 µg/mL. Besides, the “Ratio IC50” value in data set [9] and in [10] was 3 each time.
As for `CC[C@H]1OC(=O)[C@H](C)[C@@H](O[C@H]2C[C@@](C)(OC)[C@@H](O)[C@H](C)O2)[C@H](C)[C@@H](O[C@@H]2O[C@H](C)C[C@H](N(C)C)[C@H]2O)[C@](C)(O)C[C@@H](C)CN(C)[C@H](C)[C@@H](O)[C@]1(C)O` [AZITHROMYCIN], the MIC was at most 0.125 µg/mL in data set [2], 0.5 µg/mL (≈ 0.668 µM) in [3] and at most 0.125 µg/mL in data set [6]. For the same compound, the selectivity ratio in data set [5] and in data set [11] was 132 in each case.
Take `CCN(CC)CCCC(C)Nc1ccnc2cc(Cl)ccc12` (stereo not given) [CHLOROQUINE]: the MIC in data set [2], in data set [3] and in [6] was over 64 µg/mL throughout.

The term IC50 denotes the concentration needed to halve the response being measured. As usually defined, the MIC is the lowest concentration found to suppress growth. Read a high MIC as a less susceptible organism. As usually defined, the solubility is how much of the substance goes into solution per volume.
